Results on seven compounds are retold here after ChEMBL document CHEMBL1145814, “Antiretroviral activity of semisynthetic derivatives of glycopeptide antibiotics” (J Med Chem, 2003).

Assay [1] is filed under the species Mus musculus. In words: Minimal inhibitory concentration required to cause a microscopic detectable alteration of C3H/3T3 embryo murine fibroblast cell morphology. In kind it is functional. The essentials: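 Uninfected C3H/3T3 murine embryo fibroblast cultures were exposed to test compound and checked microscopically for changes in cell morphology. The MIC is the concentration causing a microscopically detectable alteration of morphology.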

For a further assay, the system named is CCRF-CEM. In words: Inhibitory concentration against proliferation of human T-lymphocytic (CEM) cells. It is filed as functional, cell-based. Conditions: Homo sapiens, CCRF-CEM. In outline:
(§1)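 (5–7.5) × 10^4 cells per well were incubated with test compound at 37 °C in a humidified CO2 atmosphere. L1210 murine leukemia cells grew for 48 h, and CEM and Molt4/clone 8 human lymphocytes grew for 72 h. Cells were then counted with a Coulter counter. IC50 is the concentration inhibiting proliferation by 50%.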

Assay [2] relates to Human immunodeficiency virus 2. In words: Concentration required to protect human T-lymphocytic cells against the cytopathogenicity of HIV-2. In kind it is functional, organism-based. The following applies: Human immunodeficiency virus 2. (In general: Damage to the host cells serves as the signal in cytopathic effect assays.)
For assay [3], the system named is Human immunodeficiency virus 1. In words: Effective concentration of compound required to protect human T-lymphocytic cells against the cytopathogenicity of HIV-1. In kind it is functional, organism-based. The following applies: Human immunodeficiency virus 1.
The next assay relates to L1210. In words: Inhibitory concentration of compound against proliferation of murine lukemia cells L1210 was determined. The following applies: Mus musculus. In kind it is functional, cell-based. In outline:
as §1

A further assay relates to MOLT-4. In words: Inhibitory concentration of compound against proliferation of human T-lymphocytic cells MOLT-4/C8 was determined. It is filed as functional, cell-based. The essentials:
as §1

The species entered for assay [4] is Mus musculus. In words: Effective concentration of compound required to protect C3H/3T3 embryo murine fibroblasts against the MSV induced transformation. It is filed as functional, organism-based. The following applies: Mus musculus, C3H/3T3. In outline:
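Monolayer murine embryo fibroblast C3H/3T3 cultures were infected with Moloney murine sarcoma virus at 75 focus-forming units and cultured with test compound. Transformation was examined microscopically on day 6 postinfection. EC50 is the concentration protecting cells against MSV-induced transformation by 50%.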

Converted amounts (≈) assume the structure as drawn. Where only a bound is given, the exact number is not on record here.

As a reminder, the IC50 is the concentration needed to halve the response being measured. Read a low IC50 as greater potency. For orientation: EC50 means the concentration that produces a half-maximal response. The low end stands for higher potency in that assay, the high end for lower potency in that assay. On to `CNC(=O)[C@@H]1NC(=O)C2NC(=O)C(NC(=O)C3NC(=O)C4NC(=O)C(NC(=O)C(N)c5ccc(O)c(c5)Oc5cc(O)cc4c5)C(O)c4ccc(c(Cl)c4)Oc4cc3cc(c4O[C@@H]3O[C@@H](CO)[C@@H](O)[C@H](O)[C@@H]3NC(=O)CCCCCCC(C)C)Oc3ccc(cc3Cl)C2O[C@@H]2O[C@@H](CO)[C@@H](O)[C@H](O)[C@@H]2NC(C)=O)c2ccc(O)c(c2)-c2c(O[C@H]3O[C@H](CO)[C@@H](O)[C@@H](O)[C@@H]3O)cc(O)cc21` (some centres undefined), for which, in the assay filed under Mus musculus [1], the MIC is more than 100 µM. The IC50 in the assay on CCRF-CEM, in the assay on L1210 and in the assay with MOLT-4 was more than 500 µM each time. In addition, the results for the EC50 (in assay [2]; in assay [3]; in the assay filed under Mus musculus [4]) were 190 µM, 80 µM and 75 µM, respectively.

In the assay listed under Mus musculus [1], `CCCCc1ccc(CN2CCN(Cc3c(O)cc4c(c3O)-c3cc(ccc3O)C3NC(=O)C5NC(=O)C6NC(=O)C(Cc7ccc(cc7)Oc7cc5cc(c7OC5OC(C(=O)O)C(O)C(O)C5N)Oc5ccc(cc5Cl)C(O)C(NC3=O)C(=O)N[C@H]4C(=O)O)NC(=O)C(NC)c3ccc(O)c(c3)Oc3cc(O)c(Cl)c6c3)CC2)cc1` (some centres undefined) yielded an MIC of 100 µM (≈ 163 µg/mL). Besides, the IC50 is 106 µM in the assay with CCRF-CEM, 20 µM with L1210 and more than 50 µM in the assay with MOLT-4. For the same compound, the results for the EC50 (in assay [2]; in assay [3]; in the assay filed under Mus musculus [4]) were more than 50 µM, 20 µM and 6.9 µM, respectively.

`CN[C@@H](CC(C)C)C(=O)NC1C(=O)N[C@@H](CC(N)=O)C(=O)NC2C(=O)NC3C(=O)NC(C(=O)N[C@@H](C(=O)O)c4cc(O)cc(O)c4-c4cc3ccc4O)C(O)c3ccc(cc3)Oc3cc2cc(c3O)Oc2ccc(cc2Cl)C1O` (some centres undefined) showed an MIC in the assay filed under Mus musculus [1] of more than 100 µM. Moreover, the IC50 with CCRF-CEM, in the assay with L1210 and with MOLT-4 was more than 500 µM in each case. Also, the EC50 was more than 250 µM in assay [2], 50 µM in assay [3] and more than 100 µM in the assay filed under Mus musculus [4].

On to `COC(=O)[C@@H]1NC(=O)C2NC(=O)C(NC(=O)C3NC(=O)C4NC(=O)C(Cc5ccc(c(Cl)c5)Oc5cc3cc(c5O)Oc3ccc(cc3Cl)C2O)NC(=O)C(N)c2ccc(O)c(c2)Oc2cc(O)cc4c2)c2ccc(O)c(c2)-c2c(O)cc(O)cc21` (some centres undefined), for which, in the assay listed under Mus musculus [1], the MIC is more than 100 µM. The IC50 was 248 µM with CCRF-CEM, 364 µM with L1210 and more than 500 µM in the assay with MOLT-4. In addition, the half-maximal effective concentration (EC50) in assay [2] is 15 µM; in assay [3], 9.5 µM; in the assay listed under Mus musculus [4] it was 12 µM.

In turn, `CN[C@H](CC(C)C)C(=O)N[C@H]1C(=O)N[C@@H](CC(N)=O)C(=O)N[C@H]2C(=O)N[C@H]3C(=O)N[C@H](C(=O)N[C@H](C(=O)NCc4ccc(-c5ccc(Cl)cc5)cc4)c4cc(O)cc(O)c4-c4cc3ccc4O)[C@H](O[C@H]3C[C@](C)(N)[C@@H](O)[C@H](C)O3)c3ccc(cc3)Oc3cc2cc(c3O[C@@H]2O[C@H](CO)[C@@H](O)[C@H](O)[C@H]2O[C@H]2C[C@](C)(N)[C@@H](O)[C@H](C)O2)Oc2ccc(cc2Cl)[C@H]1O` came in with an MIC in the assay filed under Mus musculus [1] of 4 µM (≈ 7.03 µg/mL). For the same compound, the IC50 with CCRF-CEM came to 8.6 µM; in the assay with L1210, 15 µM; with MOLT-4 it was 7.7 µM. In addition, the EC50 in assay [2] was more than 10 µM; in assay [3], more than 10 µM; in the assay listed under Mus musculus [4], more than 0.8 µM.

In the assay filed under Mus musculus [1], `CCCCc1ccc(CNC2C(Oc3c4cc5cc3Oc3ccc(cc3Cl)C(O)C3NC(=O)C(NC(=O)C5NC(=O)C5NC(=O)C(Cc6ccc(cc6)O4)NC(=O)C(NC)c4ccc(O)c(c4)Oc4cc(O)c(Cl)c5c4)c4ccc(O)c(c4)-c4c(cc(O)c(CN5CCN(Cc6ccc(-c7ccccc7)cc6)CC5)c4O)[C@H](C(=O)NCCCN(C)C)NC3=O)OC(C(=O)NCCCN(C)C)C(O)C2O)cc1` (some centres undefined) returned an MIC of 20 µM (≈ 39.3 µg/mL). The IC50 with CCRF-CEM was 212 µM; with L1210, 25 µM; in the assay on MOLT-4 it was 35 µM. For the same compound, the results for the EC50 (in assay [2]; in assay [3]; in the assay filed under Mus musculus [4]) were 20 µM, 3.5 µM and more than 4 µM, respectively.

Turning to `CNC1C(=O)NC2Cc3ccc(cc3)Oc3cc4cc(c3O[C@@H]3O[C@@H](C(=O)O)[C@@H](O)[C@H](O)[C@@H]3N)Oc3ccc(cc3Cl)C(O)C3NC(=O)C(NC(=O)C4NC(=O)C(NC2=O)c2cc(cc(O)c2Cl)Oc2cc1ccc2O)c1ccc(O)c(c1)-c1c(O[C@H]2O[C@H](CO)[C@@H](O)[C@@H](O)[C@@H]2O)cc(O)cc1[C@H](C(=O)O)NC3=O` (some centres undefined), the MIC in the assay filed under Mus musculus [1] was more than 100 µM. In addition, the half-maximal inhibitory concentration (IC50) in the assay with CCRF-CEM, with L1210 and in the assay with MOLT-4 was more than 500 µM in each case. The EC50 in assay [2] is more than 250 µM; in assay [3], more than 250 µM; in the assay listed under Mus musculus [4] it was more than 100 µM.
